In ChEMBL document CHEMBL1914305, “Synthesis and structure-activity evaluation of isatin-β-thiosemicarbazones with improved selective activity toward multidrug-resistant cells expressing P-glycoprotein” (J Med Chem, 2011):
In brackets after ≈: the same amount, converted by molar mass. Activity calls are given as the source filed them. The rule behind the calls is not given here.

Experiments:
[1] = Cytotoxicity against human KB-3-1 cells after 72 hrs by MTT assay; type: functional, cell-based; details: KB 3-1, 72 h
Procedure, shortened: (§1)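 Grown in DMEM with 10% FBS. MTT assay: 4000 cells/well, 24 h settling, serial dilutions of drug, 72 h at 37 °C in 5% CO2. MTT in IMDM 4 h, then acidified ethanol 15 min, A570 with 690 nm background. Three experiments in triplicate. KB-V1-R comes from KB-V1 grown long-term drug-free.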

[2] = Cytotoxicity against vinblastine-selected human KBV1 cells after 72 hrs by MTT assay; type: functional, cell-based; details: KB-V1, 72 h
Procedure, shortened: as §1, with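 “background. IC50 is the concentration reducing absorbance to 50% of untreated control.” for “background.”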

[3] = Selectivity ratio of IC50 for human KB-3-1 cells to IC50 for human KBV1 cells selected at 1 ug/mL vinblastine; type: functional
Procedure, shortened: (§2)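 Selectivity ratio: IC50 in the parental or empty-vector cells divided by IC50 in the P-gp-expressing cells (KB-V1, or ABCB1-transfected LLC-PK1). MTT assay: 4000 cells/well established for 24 h, then 72 h exposure to serially diluted drug at 37 °C, 5% CO2. MTT for 4 h, acidified ethanol lysis, A570 corrected at A690. IC50 is the concentration giving 50% of untreated absorbance, from at least three experiments.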

[4] = tested on: LLC-PK1; assay: Cytotoxicity against pig LLC-PK1 cells transfected with empty vector after 72 hrs by MTT assay; type: cell-based; details: Sus scrofa, LLC-PK1, 72 h
Procedure, shortened: (§3)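 LLC-PK1 empty-vector lines grown in M199 with 10% FBS; transfected lines also in 0.5 mg/mL G418. MTT assay: 4000 cells/well for 24 h, then serially diluted drug for 72 h at 37 °C, 5% CO2. MTT 4 h, acidified ethanol, A570 minus 690 nm. IC50 is 50% of untreated absorbance. Triplicate wells, three experiments.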

[5] = tested on: LLC-PK1; assay: Cytotoxicity against pig LLC-PK1 cells after 72 hrs by MTT assay; type: cell-based; details: Sus scrofa, LLC-PK1, 72 h; procedure, shortened: as §3
[6] = Selectivity ratio of IC50 for pig LLC-PK1 cells transfected with empty vector to IC50 for pig LLC-PK1 cells; type: ADME, cell-based, Sus scrofa; details: read-out: Ratio IC50; procedure, shortened: as §2
[7] = Cytotoxicity against P-gp expressing human KBV1 revertant cells after 72 hrs by MTT assay; type: functional, cell-based; details: KB-V1, 72 h, in the assay text read “P-gp-negative” for “P-gp expressing”
Procedure, shortened: as §1, with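 “background. IC50 is the concentration reducing absorbance to 50% of untreated control.” for “background.”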

[8] = Aqueous solubility of the compound; type: physicochemical; details: buffer
[9] = tested on: KB-V1; assay: Cytotoxicity against P-gp expressing human KBV1 cells after 72 hrs by MTT assay in presence of 4 uM P-gp substrate Rh123; type: functional, cell-based
[10] = tested on: NCI-H460; assay: Cytotoxicity against ABCG2-expressing human H460 cells at 10 to 20 uM after 72 hrs by MTT assay in presence of ABCG2 substrate 5 uM mitoxantrone; type: functional, cell-based
[11] = tested on: NCI-H460; assay: Cytotoxicity against ABCG2-expressing human H460 cells at 10 uM after 72 hrs by MTT assay; type: functional, cell-based
[12] = Cytotoxicity against P-gp-negative human KB-3-1 cells after 72 hrs by MTT assay in presence of 100 nM TQR; details: KB 3-1, 72 h
[13] = Cytotoxicity against P-gp expressing human KBV1 cells after 72 hrs by MTT assay in presence of 100 nM TQR; details: KB-V1, 72 h

solubility [8] [µg/mL]	Compound	IC50 [1] [µM]	IC50 [2] [µM]	Ratio IC50 [3]	IC50 [4] [µM]	IC50 [5] [µM]	selectivity ratio [6]	IC50 [7] [µM]	Activity [9]	Activity [10]	Activity [11]	IC50 [12] [µM]	IC50 [13] [µM]
	O=C1Nc2ccccc2/C1=N/NC(=S)Nc1ccc(F)cc1	14.2	1.92	7.4									
< 0.2	O=C1Nc2ccccc2/C1=N/NC(=S)Nc1ccc([N+](=O)[O-])cc1	15.6	2.07	8.3	28.4	4.46	6.4	7.21	Active	Active	Active	10	6.35
	COc1cc(NC(=S)N/N=C2\C(=O)Nc3ccccc32)cc(OC)c1OC	11.1	3.49	3.2									
	CN(C)c1ccc(NC(=S)N/N=C2\C(=O)Nc3ccccc32)cc1	6.95	2.32	3									
	O=C1Nc2ccccc2/C1=N/NC(=S)Nc1ccc(C(F)(F)F)cc1	8.59	2.1	4.1									
0.8 (≈ 2.27 µM)	CC(C)(C)c1ccc(NC(=S)N/N=C2\C(=O)Nc3ccccc32)cc1	8.13	0.71	14.8	29.3	2.89	10.1	6.5	Active	Active	Active	14.3	8.41
	CC(C)NC(=S)N/N=C1\C(=O)Nc2ccccc21	39.3	10.2	3.8									
	O=C1Nc2ccccc2/C1=N/NC(=S)Nc1ccc(Oc2ccccc2)cc1	5.72	1.67	3.4									
